Measured values from PubChem BioAssay.
The source made the active and inactive calls.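 The calls were made as follows, unless noted: active = inhibition at or above 50% at 10 µM; inactive = inhibition below 50%.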

How the values were obtained:
[1] = inhibitors of TNFa-induced NFkB p65 translocation, primary screen, imaging, HUVEC, MLSMR starter and 10KST1 sets (AID 438;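 active = inhibition above 20% together with a positive visual image hit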;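 also: compound added about 3h40 before a 20 min TNFalpha stimulation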;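 as to inhibition: signal is the nuclear over cytoplasmic p65 intensity ratio per well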); conditions: HUVEC TNFa-induced p65 nuclear translocation; cell count: measured here: nuclei count (cytotoxicity indicator), at 2.08 µM; inhibition: at 2 µM, stronger effect = higher value, 0% TNFa-plus-vehicle, 100% no-TNFa wells
[2] = inhibitors of mutant huntingtin aggregation, primary screen, imaging, exon1htt(103Q)mCFP cells, high-content imaging (AID 483;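 active = visual image review flags a hit and inhibition of aggregation exceeds 20%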;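 also: compound exposure lasted 3 days before fixation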;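 as to nuclei count: percent of the per-plate median nuclei count of sample wells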); conditions: exon1htt(103Q)mCFP cell line, aggregate imaging, at 2 µM; inhibition of aggregation: stronger effect = higher value; nuclei count: measured here: cell count, toxicity
[3] = inhibitors of E-selectin induction by TNFa, primary screen, imaging, HUVEC, immunofluorescence, MLSMR starter and 10KST1 sets (AID 487;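 active = visually confirmed hit in the image check and inhibition above 20%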;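 as to inhibition: signal is fraction of cell area covered by stained E-selectin grains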;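 as to nuclei count: 100% = median nuclei count of all wells on the same plate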); conditions: HUVEC TNFalpha-induced E-selectin immunofluorescence imaging, at 2 µM; inhibition: stronger effect = higher value; nuclei count: measured here: cell number, toxicity
[4] = target: Voltage-gated potassium channel subunit beta-2 (Rattus norvegicus) (UniProt P62483); test: KvBeta enzyme negative modulators, primary screen, biochemical, NADPH fluorescence (AID 622;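 active = fluorescence slope higher than the sample average by over 3 SD, cut at about -0.22 in these data, passing the limit was not always enough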;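 also: slope of raw intensity against log time taken from 70 to 1610 s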); conditions: recombinant KvBeta, 4-cyanobenzaldehyde reduction, at 10 µM, stronger effect = higher value
[5] = target: Voltage-gated potassium channel subunit beta-2 (Rattus norvegicus) (UniProt P62483); test: KvBeta positive modulators, primary screen, biochemical, NADPH fluorescence (AID 623;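 active = NADPH fluorescence slope more negative than the mean of all samples by about 3 SD, 99.7% confidence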;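 also: fluorescence intensity change per second fitted from 20 to 320 s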); conditions: Recombinant KvBeta, NADPH fluorescence decrease slope, 10 min; at 10 µM; stronger effect = lower value
[6] = target: Muscarinic acetylcholine receptor M4 (Homo sapiens) (UniProt P08173); test: compounds altering M4/GIRK thallium flux, either direction, primary screen, M4 allosteric agonist project, cell-based, HEK293 M4/GIRK, BTC-AM (AID 625;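 active = fluorescence slope after compound addition differing from the mean of all tested samples at 99.7% confidence, mostly higher but some lower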;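 also: thallium influx through GIRK channels coupled to M4 in HEK293 cells with BTC-AM dye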); conditions: at 10 µM, actives lie on both sides
Method in brief: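 assay system = HEK293 cells with M4 receptor and GIRK channels | medium = pH 7.3 thallium assay buffer | doses = 10 µM final, single point | timing = cells overnight at 37 °C, BTC-AM loading 1 h, reads 2 min total | signal = BTC-AM fluorescence, 1 Hz kinetic reads | read-out = post-addition slope, 15–24 s, of baseline-normalized fluorescence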

[7] = inhibitors of Sendai virus-induced IRF3 signaling, primary screen, TLR/RLR signaling modifier project, cell-based, Sendai virus stimulus, luciferase, 10K MLSCN set (AID 602276); conditions: HEK293 RL24 IRF3 luciferase reporter, at 10 µM, stronger effect = higher value;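 also: firefly luciferase from ISG56 promoter only with Renilla not read in this screen; 0% = Sendai virus plus DMSO and 100% = medium plus DMSO without virus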
[8] = inhibitors of poly I:C-induced TLR3 signaling, primary screen, cell-based, poly I:C stimulus, luciferase, 10K MLSCN set (AID 602277;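 active = inhibition of the reporter signal at or above 50%; inactive = inhibition below 50%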); conditions: HEK293-TLR3 RL24 IRF3 luciferase reporter, at 10 µM, stronger effect = higher value

Chain of Muscarinic acetylcholine receptor M4 (Homo sapiens) (P08173 whole entry, looked up): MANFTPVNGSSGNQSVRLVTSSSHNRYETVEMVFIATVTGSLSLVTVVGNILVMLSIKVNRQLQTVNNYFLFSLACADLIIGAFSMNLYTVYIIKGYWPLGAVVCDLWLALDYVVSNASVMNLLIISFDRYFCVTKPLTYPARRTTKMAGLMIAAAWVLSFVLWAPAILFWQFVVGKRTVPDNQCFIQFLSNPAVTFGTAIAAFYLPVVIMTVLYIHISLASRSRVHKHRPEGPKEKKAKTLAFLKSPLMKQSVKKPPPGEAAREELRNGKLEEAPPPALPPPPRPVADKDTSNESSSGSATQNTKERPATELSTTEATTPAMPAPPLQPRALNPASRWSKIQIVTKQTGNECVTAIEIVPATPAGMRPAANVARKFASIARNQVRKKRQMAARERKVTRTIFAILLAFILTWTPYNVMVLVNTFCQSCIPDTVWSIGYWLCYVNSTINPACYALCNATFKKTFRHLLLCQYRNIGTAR
Chain of Voltage-gated potassium channel subunit beta-2 (Rattus norvegicus) (P62483 whole entry, looked up): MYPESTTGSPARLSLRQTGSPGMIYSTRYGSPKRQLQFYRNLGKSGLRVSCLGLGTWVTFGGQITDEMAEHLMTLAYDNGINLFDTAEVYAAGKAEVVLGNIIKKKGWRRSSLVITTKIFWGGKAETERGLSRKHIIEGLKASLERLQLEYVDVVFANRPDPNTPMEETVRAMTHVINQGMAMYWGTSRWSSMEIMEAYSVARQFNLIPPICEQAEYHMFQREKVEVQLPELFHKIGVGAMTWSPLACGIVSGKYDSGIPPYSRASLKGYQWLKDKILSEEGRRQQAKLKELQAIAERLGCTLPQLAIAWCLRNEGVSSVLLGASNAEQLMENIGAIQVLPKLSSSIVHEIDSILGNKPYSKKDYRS

Row | Compound | cell count [1] | inhibition [1] | inhibition of aggregation [2] | nuclei count [2] [%] | inhibition [3] | nuclei count [3] [%] | fluorescence slope [4] | NADPH fluorescence slope [5] | fluorescence slope [6] | inhibition [7] | inhibition [8]
1 | Cc1csc2nc(CSc3nc4ccccc4o3)c(Br)n12 | 573 | -14.8% (inactive) | -9.5% (inactive) | 98.3 | -1.4% (inactive) | 125 | -0.536 (inactive) | 0.000171 (inactive) | 0.00576 (inactive) | -40% (inactive) | -122% (inactive)
2 | N#Cc1nc(-c2ccc(Cl)cc2)oc1NCCc1ccccn1 | 238 | 18.4% (inactive) | -7.2% (inactive) | 107 | -40.5% (inactive) | 97.9 | -0.59 (inactive) | -2.8e-06 (inactive) | 0.00656 (inactive) | 24.4% (inactive) | -35% (inactive)
3 | COc1cc(S(=O)(=O)NC2CCCCC2)ccc1Cl | 405 | 7.6% (inactive) | 4.9% (inactive) | 89 | 3.8% (inactive) | 94.9 | -0.417 (inactive) | 4.1e-05 (inactive) | 0.00482 (inactive) | 16.6% (inactive) | 31.9% (inactive)
4 | CCOC(=O)N1CCN(C(=O)C2c3cc(OC)c(OC)cc3C(=O)N3CCc4ccccc4C23)CC1 (stereo unspecified) | 312 | 0.5% (inactive) | 13.5% (inactive) | 104 | 6.9% (inactive) | 102 | -0.397 (inactive) | 4.3e-05 (inactive) | 0.00684 (inactive) | 14.7% (inactive) | 13.6% (inactive)
5 | COc1cccc(OC)c1C(=O)Nc1ccc(CN2CCCCC2)cc1 | 640 | -2.4% (inactive) | -16.7% (inactive) | 71.4 | -32.5% (inactive) | 98.8 | -0.425 (inactive) | -3.1e-06 (inactive) | 0.00659 (inactive) | 13.4% (inactive) | 23.2% (inactive)
6 | CN(C)CCCNC(=O)CCC1CCCCC1 | 333 | -12.5% (inactive) | -4% (inactive) | 103 | -132% (inactive) | 110 | -0.277 (inactive) | -3.7e-05 (inactive) | 0.00526 (inactive) | 12% (inactive) | 21.1% (inactive)
7 | O=C(CCN1CCN(C(=O)c2ccco2)CC1)Nc1ccc(F)cc1 | 356 | -2.6% (inactive) | -11.1% (inactive) | 87.1 | -78.7% (inactive) | 108 | -0.459 (inactive) | 0.000122 (inactive) | 0.00658 (inactive) | 11.5% (inactive) | 20.2% (inactive)
8 | CCOc1ccc(C(=O)Nc2cc(C)on2)cc1OCC | 372 | -2.3% (inactive) | -2.8% (inactive) | 110 | -61.3% (inactive) | 108 | -0.437 (inactive) | -5.8e-05 (inactive) | 0.00551 (inactive) | 11.5% (inactive) | 7.31% (inactive)
9 | Cc1cc(C)n(CCCNC(=O)c2ccc3c(c2)NC(=O)CS3)n1 | 722 | -0.6% (inactive) | -34.8% (inactive) | 87.8 | 10.7% (inactive) | 106 | -0.416 (inactive) | -1.2e-05 (inactive) | 0.00708 (inactive) | 14.3% (inactive) | 28.3% (inactive)
10 | CC(=O)Oc1ccc(CCC(C)OC(C)=O)cc1 (stereo unspecified) | 634 | -2.9% (inactive) | -2.2% (inactive) | 100 | -0.1% (inactive) | 84 | -0.518 (inactive) | -5.9e-05 (inactive) | 0.00491 (inactive) | 14.9% (inactive) | 12.9% (inactive)
11 | O=C(O)c1cccc(CN2C(=O)SC(Nc3ccccc3)C2=O)c1 (stereo unspecified) | 510 | 3.6% (inactive) | 5.6% (inactive) | 108 | 39.4% (inactive) | 108 | -0.405 (inactive) | 6.9e-06 (inactive) | 0.00521 (inactive) | 8.76% (inactive) | 18.9% (inactive)
12 | CCOC(=O)C1CCCN(C(=O)c2cc3c(C)nc4ccccc4c3o2)C1 (stereo unspecified) | 525 | -14.7% (inactive) | 8.7% (inactive) | 100 | -91.4% (inactive) | 119 | -0.522 (inactive) | 0.000185 (inactive) | 0.00625 (inactive) | 14.5% (inactive) | 5.32% (inactive)
13 | O=C(Nc1nnc(C2CCCCC2)s1)c1cccs1 | 511 | -8.1% (inactive) | -2.9% (inactive) | 108 | -77.2% (inactive) | 121 | -0.437 (inactive) | -2.3e-05 (inactive) | 0.00416 (inactive) | -37.9% (inactive) | -113% (inactive)
14 | Cc1nn(-c2ccc(F)cc2)c(C)c1NS(=O)(=O)c1ccc(Cl)cc1 | 307 | 4.2% (inactive) | 17.1% (inactive) | 89.1 | -56% (inactive) | 98.7 | -0.382 (inactive) | -4.6e-05 (inactive) | 0.00631 (inactive) | 13.3% (inactive) | 18.8% (inactive)
15 | COc1cccc(C(=O)Nc2cc(NC(=O)c3ccco3)ccc2OC)c1 | 406 | 10.9% (inactive) | 24.4% (inactive) | 88.1 | 17.3% (inactive) | 98.6 | -0.572 (inactive) | -3.4e-05 (inactive) | 0.00583 (inactive) | 19.4% (inactive) | 4.19% (inactive)
16 | CCOC(=O)Nc1ccc(OC)cc1S(=O)(=O)N1CCCCC1 | 714 | 3.3% (inactive) | -24% (inactive) | 87.3 | -14.6% (inactive) | 111 | -0.586 (inactive) | 2.6e-05 (inactive) | 0.00355 (inactive) | 11.7% (inactive) | 17% (inactive)
17 | COc1cc(C2C(C(=O)c3ccc(C)o3)=C(O)C(=O)N2c2cc(C)on2)cc(Br)c1O (stereo unspecified) | 724 | -16.4% (inactive) | -2.8% (inactive) | 109 | -127% (inactive) | 118 | -0.518 (inactive) | -3e-05 (inactive) | 0.00505 (inactive) | 13.3% (inactive) | 19.1% (inactive)
18 | O=C(O)CCNc1ccc2c(c1)OCCO2 | 510 | -26.5% (inactive) | 10% (inactive) | 118 | -25.3% (inactive) | 116 | -0.348 (inactive) | -3.8e-05 (inactive) | 0.00514 (inactive) | 4.8% (inactive) | 5.31% (inactive)
19 | CCOC(=O)c1cc2c(=O)n3cccc(C)c3nc2n(Cc2ccco2)c1=NC(=O)c1cccnc1 | 791 | -1.1% (inactive) | 1.7% (inactive) | 108 | -59.3% (inactive) | 112 | -0.439 (inactive) | -2e-05 (inactive) | 0.00326 (inactive) | 8% (inactive) | -0.151% (inactive)
20 | C=CCn1c(Cc2csc(N)n2)nnc1SCC(=O)OCC | 313 | -3.5% (inactive) | 18.2% (inactive) | 86.3 | 25.2% (inactive) | 77.4 | -0.48 (inactive) | -2.5e-05 (inactive) | 0.00546 (inactive) | 4.87% (inactive) | 10% (inactive)
21 | CCOC(=O)C1C(=O)OC(C)(C)C1C(C)C(=O)c1ccc(OC)cc1 (stereo unspecified) | 605 | -6.4% (inactive) | -4.2% (inactive) | 42.1 | 3.9% (inactive) | 92.7 | -0.47 (inactive) | 3.2e-06 (inactive) | 0.00448 (inactive) | 21.2% (inactive) | 23.4% (inactive)
22 | O=C(Nc1ccccc1)N1C(=O)C2(OCCO2)c2ccccc21 | 397 | 6.5% (inactive) | -15.7% (inactive) | 91.7 | -75.2% (inactive) | 105 | -0.542 (inactive) | -0.000137 (inactive) | 0.00486 (inactive) | 14.1% (inactive) | 7.78% (inactive)
23 | C/C(N)=C(/C#N)C(=O)COC(=O)COc1ccc(Cl)cc1 | 500 | 4.3% (inactive) | 11.4% (inactive) | 97.4 | -5.5% (inactive) | 105 | -0.414 (inactive) | 9.1e-05 (inactive) | 0.00641 (inactive) | 18.1% (inactive) | 23.1% (inactive)
24 | CCOC(=O)C1CCN(S(=O)(=O)c2cc(Cl)c(C)cc2OC)CC1 | 441 | -9.5% (inactive) | -0.9% (inactive) | 109 | -41% (inactive) | 116 | -0.587 (inactive) | 1.4e-05 (inactive) | 0.00585 (inactive) | 19.9% (inactive) | 38.6% (inactive)
25 | Cc1cc(NC(=O)CCC(=O)N(CCc2ccccc2)C(C(=O)NC2CCCC2)c2ccco2)no1 (stereo unspecified) | 592 | -7.5% (inactive) | -11.5% (inactive) | 102 | 6.8% (inactive) | 101 | -0.483 (inactive) | 0.000137 (inactive) | 0.00558 (inactive) | 4.62% (inactive) | 19.1% (inactive)
26 | CCCCc1cc(=O)oc2c(CN3CCCC3)c(O)c(Cl)cc12 | 531 | -12.6% (inactive) | -16.7% (inactive) | 46.6 | 26.1% (inactive) | 89.4 | -0.00586 (active) | 0 (inactive) | 0.00532 (inactive) | 20% (inactive) | 19.7% (inactive)
